Consider six compounds from ChEMBL document CHEMBL4190254, “Synthesis of sulfamoylbenzamide derivatives as HBV capsid assembly effector” (Eur J Med Chem, 2017).

Calls of active or inactive are those of the source. The calls are words filed in the database; no cut-off is given here.

The subject of data set [1] is Hepatitis B virus. As to the kind of experiment: Antiviral activity against HBV infected in human HepAD38 cells assessed as reduction in viral replication by RT-PCR method. In kind it is functional, organism-based. The method in brief: (§1)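 HBV DNA replication in HepAD38 cells was quantified by RT-PCR following an earlier published method, with data relative to the untreated control. EC50 (50% inhibition of HBV DNA replication) was derived by linear regression. Values are the mean ± SD of two or three replicates from 2 independent experiments.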

Data set [2] deals with Core antigen (Hepatitis B virus) (UniProt Q03732). As to the kind of experiment: Inhibition of capsid in HBV infected in human HepAD38 cells assessed as reduction in cccDNA formation by measuring reduction in HBe antigen secretion at 10 uM after 14 days by ELISA relative to control. In kind it is cell-based. The method in brief: (§2)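 HepAD38 cells, collagen-coated wells, DMEM/F12 with 10% heat-inactivated FBS. Tetracycline withdrawn 7 days to allow DNA synthesis and cccDNA formation; at day 7 tetracycline (0.3 μg/ml) plus compound re-added. Compound at 10 μM or 0.001–10 μM, medium and compound replenished every 5 days. Day-14 supernatant HBeAg by ELISA; EC50 by linear regression.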
In general terms: In an ELISA, binding on a coated surface is turned into a signal by an enzyme label.

Data set [3] relates to Hepatitis B virus. Nature of the data set: Antiviral activity against HBV infected in human HepAD38 cells assessed as reduction in extracellular viral DNA level by RT-PCR method. The class given is functional, organism-based. The method in brief:
as §1

Data set [4] has as its system Hepatitis B virus. As to the kind of experiment: Antiviral activity against HBV infected in human HepAD38 cells assessed as reduction in extracellular viral DNA level at 10 uM by RT-PCR method relative to control. The class given is functional. Further details: scale not given: the % may be the effect or the level left. The gist of the method:
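HBV DNA replication in HepAD38 cells was quantified by RT-PCR following an earlier published method. Each compound was tested at a single 10 μM concentration. Results are % inhibition ± SD relative to the untreated control.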

Data set [5] deals with Hepatitis B virus. Nature of the data set: Antiviral activity against HBV infected in human HepAD38 cells assessed as reduction in intracellular viral DNA level by RT-PCR method. In kind it is functional, organism-based. The method in brief: as §1
For another data set, the system named is CCRF-CEM. Nature of the data set: (§3) Cytotoxicity against human CEM cells by CellTiter 96 non-radioactive cell proliferation colorimetric assay. The class given is cell-based. The settings on record: ccrf-cem. The gist of the method: (§4)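 A CellTiter 96 colorimetric cell proliferation read-out was used in primary human PBM cells, CEM, Vero and HepG2 cells. CC50 is the concentration that inhibits cell growth by 50%.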

In the next data set the test system is HepG2. Nature of the data set: Cytotoxicity against human HepG2 cells by CellTiter 96 non-radioactive cell proliferation colorimetric assay. The class given is cell-based. The gist of the method:
as §4

A further data set concerns Vero. Nature of the data set: (§5) Cytotoxicity against African green monkey Vero cells by CellTiter 96 non-radioactive cell proliferation colorimetric assay. In kind it is cell-based. The following applies: chlorocebus sabaeus, vero. The method in brief: as §4
The target of the next data set is Core antigen (Hepatitis B virus, UniProt Q03732). As to the kind of experiment: (§6) Inhibition of capsid in HBV infected in human HepAD38 cells assessed as reduction in tetracycline-induced cccDNA formation by measuring reduction in HBe antigen secretion after 14 days by ELISA. In kind it is cell-based. The method in brief:
as §2

The target of data set [6] is Core antigen (Hepatitis B virus) (UniProt Q03732). The data set is described as §6. The class given is cell-based. The gist of the method: as §2
The test system of another data set is PBMC. As to the kind of experiment: (§7) Cytotoxicity against human PBMC by CellTiter 96 non-radioactive cell proliferation colorimetric assay. In kind it is cell-based. The method in brief:
as §4

Data set [7] has as its system Hepatitis B virus. As to the kind of experiment: Antiviral activity against HBV infected in human HepAD38 cells assessed as reduction in intracellular viral DNA level at 10 uM by RT-PCR method relative to control. The class given is functional. Further details: scale not given: the % may be the effect or the level left. The gist of the method:
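HepAD38 cells; intracellular HBV DNA quantified by RT-PCR, expressed relative to untreated control; single-point inhibition given as percent at 10 μM, mean ± SD of two or three replicates from 2 independent experiments.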

Data set [8] is described as follows: as §3. In kind it is cell-based, CCRF-CEM. The following applies: CEM (CCRF-CEM) cells. The method in brief: as §4
Data set [9] in a line: as §5. In kind it is cell-based. The following applies: chlorocebus sabaeus, Vero cells. The gist of the method:
as §4

Data set [10] in a line: as §7. In kind it is cell-based. The method in brief:
as §4

In data set [11] the test system is Hepatitis B virus. Nature of the data set: Inhibition of HBV capsid cp149 assembly expressed in Escherichia coli BL21 assessed as formation of disfigured circular assemblies at 20 uM preincubated for 1 hr followed by NaCl stimulation measured after overnight incubation by uranyl acetate staining based electron microscopic method. The gist of the method: (§8)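 Untagged HBV core residues 1–149 expressed in E. coli BL21 (1 mM IPTG, 16 °C overnight), purified as capsids, dissociated to dimers with 4 M urea in carbonate buffer pH 9.5; >95% pure. Dimers preincubated 1 hr with compound (20 μM), then capsid buffer added (final NaCl 300 mM, Cp149 monomer 10 μM); held 4 °C overnight; uranyl acetate negative-stain EM, single-blind.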

In data set [12] the test system is Hepatitis B virus. Nature of the data set: Antiviral activity against HBV infected in human HepDES19 cells assessed as reduction in viral replication. The class given is functional, organism-based.
Data set [13] has as its target Core antigen (Hepatitis B virus) (UniProt Q03732). Nature of the data set: Inhibition of capsid in HBV infected in human HepAD38 cells assessed as reduction in cccDNA formation by measuring reduction in HBe antigen secretion at 3 to 4 uM after 14 days by ELISA relative to control. In kind it is cell-based. The method in brief: as §2
In data set [14] the test system is Hepatitis B virus. As to the kind of experiment: Inhibition of HBV capsid cp149 assembly expressed in Escherichia coli BL21 assessed as spherical capsid aggregation in to clusters at 20 uM preincubated for 1 hr followed by NaCl stimulation measured after overnight incubation by uranyl acetate staining based electron microscopic method. The gist of the method:
as §8

Data set [15] has as its system Hepatitis B virus. Nature of the data set: Inhibition of HBV capsid cp149 assembly expressed in Escherichia coli BL21 at 20 uM preincubated for 1 hr followed by NaCl stimulation measured after overnight incubation by uranyl acetate staining based electron microscopic method. The gist of the method: as §8

Chain of Core antigen (Hepatitis B virus) (Q03732 as listed by the source): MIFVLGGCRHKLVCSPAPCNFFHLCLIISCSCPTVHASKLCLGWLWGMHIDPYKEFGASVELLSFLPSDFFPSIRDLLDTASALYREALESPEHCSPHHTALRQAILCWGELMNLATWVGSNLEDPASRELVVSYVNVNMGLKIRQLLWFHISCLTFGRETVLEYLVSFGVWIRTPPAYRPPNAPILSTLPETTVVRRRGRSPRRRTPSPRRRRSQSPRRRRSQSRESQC
Chain of Core antigen (Q03732 whole entry): as the sequence (Q03732 as listed by the source) above

As usually defined, the EC50 is the concentration that produces a half-maximal response. The EC90 is the concentration needed for an effect of 90%. The term inhibition denotes the relative decrease from the control value, in per cent. Broadly, the CC50 is the concentration at which the toxic effect on the cells reaches its halfway point. Turning to `O=C(Nc1ccc(F)c(F)c1)c1cc(NS(=O)(=O)C2CCCCC2)ccc1F`, the EC50 with Hepatitis B virus [1] was 3.7 µM; in the data set with Hepatitis B virus [3], 3.7 µM; in the data set with Hepatitis B virus [5] it was less than 0.1 µM; on Core antigen, 9.7 µM. The 90% effect concentration (EC90) is no less than 10 µM with Hepatitis B virus [1], no less than 10 µM in the data set on Hepatitis B virus [3], 7.9 µM in the data set with Hepatitis B virus [5] and greater than 10 µM in data set [6]. Besides, the inhibition in data set [2] came to 67%. In addition, the Activity worked out at 86% in the data set on Hepatitis B virus [4] and 63% in the data set on Hepatitis B virus [7]. Further, the CC50 with CCRF-CEM is 74.5 µM; in the data set with HepG2 it was 80.4 µM; in the data set with Vero it was 6.4 µM; in the data set on PBMC it was greater than 100 µM.
Regarding `Nc1ccn([C@@H]2CS[C@H](CO)O2)c(=O)n1` [LAMIVUDINE], the EC90 turned out to be 0.3 µM in the data set on Hepatitis B virus [1], 0.3 µM in the data set on Hepatitis B virus [3] and 0.7 µM with Hepatitis B virus [5]. Moreover, in [2], the inhibition is less than 1%. Also, the EC50 in the data set with Hepatitis B virus [5] is less than 0.01 µM; on Core antigen, greater than 10 µM. Besides, the 50% cytotoxic concentration (CC50) in data set [8] is greater than 100 µM; in the data set with HepG2 it was greater than 10 µM; in data set [9], greater than 100 µM; in [10] it was greater than 100 µM. For the same compound, the Activity in the data set on Hepatitis B virus [7] turned out to be 74%.
In the case of `O=C(Nc1ccc(F)c(F)c1)c1cc(NS(=O)(=O)C2CC2)ccc1F`, the half-maximal effective concentration (EC50) came to 6.9 µM in the data set with Hepatitis B virus [1], 6.9 µM in the data set with Hepatitis B virus [3], 0.8 µM in the data set on Hepatitis B virus [5] and 5.5 µM on Core antigen. The EC90 is greater than 10 µM in the data set with Hepatitis B virus [1], greater than 10 µM with Hepatitis B virus [3], 8.1 µM in the data set with Hepatitis B virus [5] and greater than 10 µM in data set [6]. For the same compound, the inhibition in data set [2] worked out at 61%. In addition, the Activity in the data set with Hepatitis B virus [4] came out at 76%. Besides, the cytotoxic concentration (CC50) came out at 11.8 µM with CCRF-CEM, 61.8 µM in the data set with HepG2, 30.7 µM in the data set on Vero and 39.2 µM with PBMC.
As for `O=C(Nc1ccc(F)c(F)c1)c1cc(S(=O)(=O)NC2CCCC2)ccc1F`, the EC50 with Hepatitis B virus [1] worked out at 0.8 µM; in the data set on Hepatitis B virus [3], 0.8 µM; in the data set with Hepatitis B virus [5], 0.6 µM; in the data set on Hepatitis B virus [12], 0.14 µM; on Core antigen, 1.3 µM. Besides, the concentration for an effect of 90% (EC90) in the data set on Hepatitis B virus [1] came to 7.8 µM; in the data set on Hepatitis B virus [3], 7.8 µM; in the data set on Hepatitis B virus [5], 4.3 µM; in data set [6], 4.6 µM. For the same compound, in the data set with Hepatitis B virus [11], the inhibition result is “Active”. Further, the CC50 came to 14 µM with CCRF-CEM, 37.1 µM with HepG2, 32.7 µM with Vero and 15.6 µM with PBMC. Moreover, in data set [13], the inhibition was found to be 90%.
Regarding `O=C(Nc1ccc(F)c(F)c1)c1cc(S(=O)(=O)N2CC(F)(F)C2)ccc1F`, the EC50 with Hepatitis B virus [1] was found to be 1.2 µM; in the data set on Hepatitis B virus [3] it was 1.2 µM; in the data set with Hepatitis B virus [5] it was 0.9 µM; at Core antigen, 1 µM. Besides, the 90% effect concentration (EC90) was 6.3 µM with Hepatitis B virus [1], 6.3 µM with Hepatitis B virus [3], 9.7 µM with Hepatitis B virus [5] and 3.2 µM in data set [6]. The inhibition entry with Hepatitis B virus [14] is “Active”. Further, the CC50 in the data set on CCRF-CEM is 3.7 µM; in the data set on HepG2, 27 µM; with Vero, 14.7 µM; in the data set with PBMC, 69.1 µM. Besides, in data set [13], the inhibition was found to be 90%.
Turning to `CC(C)(NC(=O)c1cccc(S(=O)(=O)NC2CCCC2)c1)c1ccc(F)c(F)c1`, in the data set on Hepatitis B virus [1], the EC50 was greater than 10 µM. Also, the CC50 with CCRF-CEM was 64 µM; in the data set with HepG2, greater than 100 µM; in the data set with Vero it was 84.3 µM; with PBMC it was greater than 100 µM. Also, the inhibition result in the data set with Hepatitis B virus [15] is “inactive”.
